{"source": "paper PMC8897028", "about": "(Acta Pharmaceutica Sinica. B, 2021)", "key": {"[1]": {"target": "T1, mTRPV3 H426A (Mus musculus, UniProt Q8K424, H426A)", "T1 sequence (Q8K424 1-791 H426A)": "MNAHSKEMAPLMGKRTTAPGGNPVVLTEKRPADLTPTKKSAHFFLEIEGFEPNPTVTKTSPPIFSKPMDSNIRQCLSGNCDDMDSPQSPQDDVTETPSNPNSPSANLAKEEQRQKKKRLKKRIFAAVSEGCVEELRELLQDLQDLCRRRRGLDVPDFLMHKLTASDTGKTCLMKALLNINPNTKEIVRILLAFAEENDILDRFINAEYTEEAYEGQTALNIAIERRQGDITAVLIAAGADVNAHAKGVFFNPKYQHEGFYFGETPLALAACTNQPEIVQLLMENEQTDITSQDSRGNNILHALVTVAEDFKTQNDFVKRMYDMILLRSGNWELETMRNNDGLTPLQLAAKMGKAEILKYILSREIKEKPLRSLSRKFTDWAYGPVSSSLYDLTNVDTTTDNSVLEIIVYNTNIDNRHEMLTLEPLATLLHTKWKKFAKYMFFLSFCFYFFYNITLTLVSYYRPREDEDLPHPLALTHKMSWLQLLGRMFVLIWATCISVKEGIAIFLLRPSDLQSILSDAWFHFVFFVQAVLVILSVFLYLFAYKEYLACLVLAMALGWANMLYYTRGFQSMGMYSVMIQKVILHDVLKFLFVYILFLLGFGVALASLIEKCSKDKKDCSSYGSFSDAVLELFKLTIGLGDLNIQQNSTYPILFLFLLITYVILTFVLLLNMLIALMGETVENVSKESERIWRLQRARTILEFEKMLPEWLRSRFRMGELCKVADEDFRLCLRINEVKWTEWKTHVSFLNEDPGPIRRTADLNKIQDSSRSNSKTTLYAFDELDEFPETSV", "experiment": "whole-cell patch-clamp of mTRPV3 H426A mutant in HEK293 cells", "format": "cell-based", "in_short": "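The sequence-confirmed site-directed mTRPV3 mutant was transiently expressed in HEK293 cells, and EGFP-positive cells were recorded whole-cell 18 h post-transfection. Cells were held at 0 mV with 500-ms ramps from −100 to +100 mV every 2 s, at 22–24 °C. Compounds were diluted in perfusion solution.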"}, "[2]": {"target": "T2, hTRPV3 (Homo sapiens, UniProt Q8NET8)", "T2 sequence (Q8NET8 1-790)": "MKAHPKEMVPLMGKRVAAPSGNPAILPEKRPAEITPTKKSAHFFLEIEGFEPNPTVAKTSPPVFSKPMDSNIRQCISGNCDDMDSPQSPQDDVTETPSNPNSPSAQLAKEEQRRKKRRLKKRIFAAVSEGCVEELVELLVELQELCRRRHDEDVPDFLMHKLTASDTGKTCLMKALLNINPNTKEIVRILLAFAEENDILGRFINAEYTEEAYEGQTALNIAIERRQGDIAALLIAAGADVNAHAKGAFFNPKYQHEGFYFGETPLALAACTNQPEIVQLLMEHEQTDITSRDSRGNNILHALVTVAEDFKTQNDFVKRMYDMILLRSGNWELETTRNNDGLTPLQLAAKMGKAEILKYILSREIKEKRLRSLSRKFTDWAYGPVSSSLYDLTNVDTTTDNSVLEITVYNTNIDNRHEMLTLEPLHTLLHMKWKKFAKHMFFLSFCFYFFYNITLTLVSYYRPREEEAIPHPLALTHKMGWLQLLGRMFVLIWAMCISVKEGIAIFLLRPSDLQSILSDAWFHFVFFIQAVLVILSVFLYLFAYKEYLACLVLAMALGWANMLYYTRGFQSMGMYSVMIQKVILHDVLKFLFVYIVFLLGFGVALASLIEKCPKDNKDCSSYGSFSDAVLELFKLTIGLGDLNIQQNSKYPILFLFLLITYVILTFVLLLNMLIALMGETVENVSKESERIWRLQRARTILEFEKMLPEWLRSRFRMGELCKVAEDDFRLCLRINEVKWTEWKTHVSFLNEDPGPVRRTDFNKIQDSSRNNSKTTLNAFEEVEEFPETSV", "experiment": "inside-out single-channel recordings of HEK293 cells overexpressing hTRPV3", "format": "biochemical", "in_short": "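Inside-out patches from EGFP-identified HEK293 cells, 18 h after hTRPV3 transfection, used 6–10 MΩ pipettes. Patches were held at 0 mV, then stepped to +80 mV. Currents were sampled at 10 kHz, filtered at 2.9 kHz, at 22–24 °C. All-points histograms were Gaussian-fitted for conductance and mean open probability; n = 4.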"}, "[3]": {"tested_on": "HEK293 cells expressing hTRPV3", "experiment": "cell death assay", "format": "cell-based, human", "details": "12 h, n = 4", "in_short": "(§1)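 HEK293 cells 12 h after hTRPV3 transfection, or HaCaT cells, were seeded in six-well plates, randomly split into 6 groups, and treated 12 h in culture medium. Cells were detached with 0.25% trypsin (HEK293 1 min; HaCaT 7 min), centrifuged, and stained 30 min in PBS with Hoechst and PI. Five random fields per group were imaged. Death ratio = PI-labelled over Hoechst-labelled nuclei, averaged over five images; n = 4.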"}, "[4]": {"tested_on": "HEK293 cells expressing hTRPV3", "experiment": "cell proliferation MTT assay, HEK293 cells transfected with hTRPV3", "format": "cell-based, human", "details": "carvacrol 300 μmol/L, 24 h", "in_short": "(§2)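 hTRPV3-transfected HEK293 or HaCaT cells were plated at 5 × 10^3 per well for 24 h, then exposed 24 h to TRPV3 activator and/or inhibitor in culture medium. MTT (5 mg/mL solution) was added for 4 h. Medium was removed, formazan dissolved in DMSO, and absorbance read at 490 nm.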"}, "[5]": {"tested_on": "HaCaT cells", "experiment": "cell proliferation MTT assay, HaCaT cells", "format": "cell-based, human", "details": "carvacrol 300 μmol/L, 24 h", "in_short": "as §2"}, "[6]": {"tested_on": "C57BL/6J mice", "experiment": "ear swelling and chronic pruritus model induced by TRPV3 agonist carvacrol", "format": "in vivo, mouse", "details": "3% carvacrol only; recorded 1 h on day 7", "in_short": "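Male C57BL/6J mice, 8–10 weeks old, were acclimatised for at least one week at 22 ± 2 °C on a 12 h light/dark cycle. The right ear received topical 3% carvacrol in ethanol/olive oil (4/1, v/v) once daily for 6 days. Test compound (1.0 mmol/L in 50 μL solvent) was applied 30 min after carvacrol; vehicle was solvent with 1% DMSO. Scratching was recorded for 1 h on day 7; n = 6–8 mice per group.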"}, "[7]": {"tested_on": "HaCaT cells", "experiment": "cell death assay", "format": "cell-based, human", "details": "carvacrol 300 μmol/L alone; 12 h", "in_short": "as §1"}, "[8]": {"target": "hTRPA1 (Homo sapiens, UniProt O75762)", "sequence (O75762 whole entry)": "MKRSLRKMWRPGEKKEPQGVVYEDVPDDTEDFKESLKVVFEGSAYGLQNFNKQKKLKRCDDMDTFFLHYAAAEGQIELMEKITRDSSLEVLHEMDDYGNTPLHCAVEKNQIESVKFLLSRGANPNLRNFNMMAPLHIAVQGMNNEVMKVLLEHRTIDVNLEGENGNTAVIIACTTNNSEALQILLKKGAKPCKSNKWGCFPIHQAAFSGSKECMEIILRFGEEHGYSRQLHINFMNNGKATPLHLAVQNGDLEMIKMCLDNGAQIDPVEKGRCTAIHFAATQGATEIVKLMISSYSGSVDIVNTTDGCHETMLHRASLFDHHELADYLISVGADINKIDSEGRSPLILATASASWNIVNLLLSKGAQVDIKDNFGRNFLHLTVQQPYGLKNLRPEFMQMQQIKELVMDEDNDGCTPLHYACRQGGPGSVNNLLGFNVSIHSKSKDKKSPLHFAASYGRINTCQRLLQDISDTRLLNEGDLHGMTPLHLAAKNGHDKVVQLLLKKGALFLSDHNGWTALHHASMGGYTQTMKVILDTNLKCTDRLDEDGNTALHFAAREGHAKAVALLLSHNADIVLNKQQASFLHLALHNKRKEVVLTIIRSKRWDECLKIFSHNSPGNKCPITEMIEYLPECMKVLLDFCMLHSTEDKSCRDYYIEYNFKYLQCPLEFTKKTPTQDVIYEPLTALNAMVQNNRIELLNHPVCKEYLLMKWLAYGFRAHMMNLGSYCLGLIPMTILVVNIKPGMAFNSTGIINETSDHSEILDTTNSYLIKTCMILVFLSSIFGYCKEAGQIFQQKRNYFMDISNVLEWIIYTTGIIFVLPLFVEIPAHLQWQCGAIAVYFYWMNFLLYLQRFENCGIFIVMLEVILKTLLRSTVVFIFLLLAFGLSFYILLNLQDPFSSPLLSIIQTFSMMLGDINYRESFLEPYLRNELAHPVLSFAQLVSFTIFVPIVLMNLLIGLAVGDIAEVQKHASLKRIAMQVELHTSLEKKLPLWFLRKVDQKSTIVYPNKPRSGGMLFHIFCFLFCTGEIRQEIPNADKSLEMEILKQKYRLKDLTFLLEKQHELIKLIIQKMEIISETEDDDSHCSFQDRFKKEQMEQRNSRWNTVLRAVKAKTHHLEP", "experiment": "whole-cell patch-clamp of TRPA1 currents in HEK293 cells", "format": "cell-based", "details": "ruthenium red 20 μmol/L; current activated by AITC 300 μmol/L", "in_short": "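Human channel cDNAs were transiently transfected into HEK293 cells with Lipofectamine 2000. EGFP-positive cells were recorded whole-cell 18 h later at 22–24 °C with ~4.0 MΩ fire-polished pipettes. Cells were held at 0 mV with 500-ms ramps from −100 to +100 mV every 2 s. Test compound in perfusion solution was co-applied with agonist, and average current inhibition was summarised; n = 4–6.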"}}}
{"smiles": "NCCOB(c1ccccc1)c1ccccc1", "note": "[2-APB, 2-aminoethoxydiphenyl borate, reference compound]", "values": [{"measurement": "activation of H426A mutant channel", "setting": "[1]; 2-APB 50 μmol/L", "value": "not activated"}]}
{"smiles": "Cc1ccc(C(C)C)cc1O", "note": "[carvacrol, reference compound]", "values": [{"measurement": "increase of channel open probability versus vehicle", "setting": "[2]; carvacrol 300 μmol/L alone", "value": "about 90 fold"}, {"measurement": "single channel conductance", "setting": "[2]; carvacrol 300 μmol/L alone", "value": "168.4 ± 2.1", "unit": "pS"}, {"measurement": "channel open probability", "setting": "[2]; carvacrol 300 μmol/L alone, vehicle control 0.3 ± 0.2%", "value": "26.9 ± 5.5", "unit": "%"}, {"measurement": "activation of H426A mutant current", "setting": "[1]; carvacrol 300 μmol/L", "value": "activated"}, {"measurement": "cell death ratio", "setting": "[3]; carvacrol 300 μmol/L alone, vehicle 5.3 ± 0.5%", "value": "21.1 ± 1.9", "unit": "%"}, {"measurement": "cell proliferation", "setting": "[4]", "value": "suppressed the cell proliferation"}, {"measurement": "cell proliferation", "setting": "[5]", "value": "suppressed the cell proliferation"}, {"measurement": "number of scratching bouts", "setting": "[6]", "value": "113.0 ± 16.9"}, {"measurement": "cell death ratio", "setting": "[7]", "value": "13.0 ± 2.1", "unit": "%"}]}
{"smiles": "N.N.N.N.N.N.N.N.N.N.N.N.N.N.[Cl-].[Cl-].[Cl-].[Cl-].[Cl-].[Cl-].[O-2].[O-2].[Ru+3].[Ru+3].[Ru+4]", "note": "[ruthenium red, reference compound]", "values": [{"measurement": "channel open probability", "setting": "[2]; RR 20 μmol/L with carvacrol 300 μmol/L, from 26.9 ± 5.5%, n = 4", "value": "0.5 ± 0.4", "unit": "%"}, {"measurement": "single-channel conductance", "setting": "[2]; RR 20 μmol/L with carvacrol 300 μmol/L, from 175.2 ± 0.9 pS, n = 4", "value": "122.8 ± 5.5", "unit": "pS"}, {"measurement": "cell death ratio", "setting": "[3]; ruthenium red positive control with carvacrol 300 μmol/L", "value": "14.3 ± 1.7", "unit": "%"}, {"measurement": "inhibition of TRPA1 current", "setting": "[8]", "value": "inhibited"}]}
